Reference: ChEMBL document CHEMBL5303300, “EUbOPEN Chemogenomics Library - Multiplex” (2023)
Where “and” joins values, the source holds several entries; their conditions need not be identical. Identical values can stand only once.

Tests used:
Fibroblast = experiment: Multiplex assay against human fibroblast; assay type: toxicity, cell-based; conditions: number of replicates 2
How it was run: (§1)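 Live cells were stained at seeding with Hoechst33342, BioTracker Green Microtubule Cytoskeleton Dye, MitoTracker Red and Annexin V Alexa Fluor 680, then imaged on a CQ1 microscope at 37°C and 5% CO2 after compound addition. CellPathfinder machine-learning gating split cells into Hoechst high-intensity objects or normal cells. Normal cells were split into healthy, pyknosed or fragmented nuclei, and pyknosed cells into mitotic or apoptotic. Tubulin, mitochondrial-mass and membrane-permeability phenotypes are per cents of healthy-nucleus cells.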

HEK-293T = experiment: Multiplex assay against HEK293T; assay type: toxicity, cell-based; conditions: human, number of replicates 2; how it was run: as §1
[1] = 12 h, 1 µM, compound concentration 1 uM
[2] = 12 h, 10 µM, compound concentration 10 uM
[3] = 24 h, 1 µM, compound concentration 1 uM
[4] = 24 h, 10 µM, compound concentration 10 uM
[5] = 48 h, 1 µM, compound concentration 1 uM
[6] = 48 h, 10 µM, compound concentration 10 uM

Compound: Cn1c(Nc2c(Cl)cccc2Cl)nc2ccc3nc[nH]c(=O)c3c21
- Population Apoptotic (%) (Fibroblast; [1]): 43% and 47%
- Population Fragmented Nuclei (%) (Fibroblast; [1]): 10% and 5%
- Population Healthy Nuclei (%) (Fibroblast; [1]): 56% and 67%
- Population Hoechst High Intensity Objects (%) (Fibroblast; [1]): 0%
- Population Membrane Permeable-Phenotype (%) (Fibroblast; [1]): 10% and 6%
- Population Mitochondria Different-Phenotype (%) (Fibroblast; [1]): 1% and 2%
- Population Mitotic Cells (%) (Fibroblast; [1]): 56% and 52%
- Population Normal (%) (Fibroblast; [1]): 100%
- Population Pyknosed Nuclei (%) (Fibroblast; [1]): 32% and 26%
- Population Tubulin-Different-Phenotype (%) (Fibroblast; [1]): 11% and 14%
- Total Cell Count (Fibroblast; [1]): 169 and 189
- Population Apoptotic (%) (Fibroblast; [2]): 40% and 37%
- Population Fragmented Nuclei (%) (Fibroblast; [2]): 8% and 17%
- Population Healthy Nuclei (%) (Fibroblast; [2]): 62% and 69%
- Population Hoechst High Intensity Objects (%) (Fibroblast; [2]): 0%
- Population Membrane Permeable-Phenotype (%) (Fibroblast; [2]): 10% and 5%
- Population Mitochondria Different-Phenotype (%) (Fibroblast; [2]): 4% and 3%
- Population Mitotic Cells (%) (Fibroblast; [2]): 59% and 62%
- Population Normal (%) (Fibroblast; [2]): 100%
- Population Pyknosed Nuclei (%) (Fibroblast; [2]): 28% and 12%
- Population Tubulin-Different-Phenotype (%) (Fibroblast; [2]): 18% and 23%
- Total Cell Count (Fibroblast; [2]): 156 and 195
- Population Apoptotic (%) (Fibroblast; [3]): 53% and 47%
- Population Fragmented Nuclei (%) (Fibroblast; [3]): 8% and 10%
- Population Healthy Nuclei (%) (Fibroblast; [3]): 54% and 57%
- Population Hoechst High Intensity Objects (%) (Fibroblast; [3]): 0%
- Population Membrane Permeable-Phenotype (%) (Fibroblast; [3]): 12% and 11%
- Population Mitochondria Different-Phenotype (%) (Fibroblast; [3]): 1% and 3%
- Population Mitotic Cells (%) (Fibroblast; [3]): 46% and 52%
- Population Normal (%) (Fibroblast; [3]): 100%
- Population Pyknosed Nuclei (%) (Fibroblast; [3]): 36% and 32%
- Population Tubulin-Different-Phenotype (%) (Fibroblast; [3]): 10% and 18%
- Total Cell Count (Fibroblast; [3]): 152 and 202
- Population Apoptotic (%) (Fibroblast; [4]): 43% and 41%
- Population Fragmented Nuclei (%) (Fibroblast; [4]): 16% and 14%
- Population Healthy Nuclei (%) (Fibroblast; [4]): 54% and 72%
- Population Hoechst High Intensity Objects (%) (Fibroblast; [4]): 0%
- Population Membrane Permeable-Phenotype (%) (Fibroblast; [4]): 9% and 6%
- Population Mitochondria Different-Phenotype (%) (Fibroblast; [4]): 3% and 1%
- Population Mitotic Cells (%) (Fibroblast; [4]): 56% and 58%
- Population Normal (%) (Fibroblast; [4]): 100%
- Population Pyknosed Nuclei (%) (Fibroblast; [4]): 28% and 13%
- Population Tubulin-Different-Phenotype (%) (Fibroblast; [4]): 19% and 11%
- Total Cell Count (Fibroblast; [4]): 152 and 183
- Population Apoptotic (%) (Fibroblast; [5]): 59% and 61%
- Population Fragmented Nuclei (%) (Fibroblast; [5]): 15% and 14%
- Population Healthy Nuclei (%) (Fibroblast; [5]): 55% and 62%
- Population Hoechst High Intensity Objects (%) (Fibroblast; [5]): 2% and 0%
- Population Membrane Permeable-Phenotype (%) (Fibroblast; [5]): 17% and 10%
- Population Mitochondria Different-Phenotype (%) (Fibroblast; [5]): 2%
- Population Mitotic Cells (%) (Fibroblast; [5]): 40% and 38%
- Population Normal (%) (Fibroblast; [5]): 97% and 100%
- Population Pyknosed Nuclei (%) (Fibroblast; [5]): 29% and 23%
- Population Tubulin-Different-Phenotype (%) (Fibroblast; [5]): 17% and 13%
- Total Cell Count (Fibroblast; [5]): 128 and 187
- Population Apoptotic (%) (Fibroblast; [6]): 94% and 87%
- Population Fragmented Nuclei (%) (Fibroblast; [6]): 18%
- Population Healthy Nuclei (%) (Fibroblast; [6]): 26% and 35%
- Population Hoechst High Intensity Objects (%) (Fibroblast; [6]): 0%
- Population Mitochondria Different-Phenotype (%) (Fibroblast; [6]): 0%
- Population Mitotic Cells (%) (Fibroblast; [6]): 5% and 12%
- Population Normal (%) (Fibroblast; [6]): 100%
- Population Pyknosed Nuclei (%) (Fibroblast; [6]): 54% and 46%
- Population Tubulin-Different-Phenotype (%) (Fibroblast; [6]): 37% and 16%
- Total Cell Count (Fibroblast; [6]): 131 and 170
- Population Apoptotic (%) (HEK-293T; [1]): 65% and 53%
- Population Fragmented Nuclei (%) (HEK-293T; [1]): 4% and 5%
- Population Healthy Nuclei (%) (HEK-293T; [1]): 77% and 80%
- Population Hoechst High Intensity Objects (%) (HEK-293T; [1]): 16% and 8%
- Population Membrane Permeable-Phenotype (%) (HEK-293T; [1]): 5% and 2%
- Population Mitochondria Different-Phenotype (%) (HEK-293T; [1]): 17% and 11%
- Population Mitotic Cells (%) (HEK-293T; [1]): 34% and 46%
- Population Normal (%) (HEK-293T; [1]): 84% and 91%
- Population Pyknosed Nuclei (%) (HEK-293T; [1]): 18% and 14%
- Population Tubulin-Different-Phenotype (%) (HEK-293T; [1]): 41% and 37%
- Total Cell Count (HEK-293T; [1]): 450 and 596
- Population Apoptotic (%) (HEK-293T; [2]): 29% and 35%
- Population Fragmented Nuclei (%) (HEK-293T; [2]): 1%
- Population Healthy Nuclei (%) (HEK-293T; [2]): 81% and 86%
- Population Hoechst High Intensity Objects (%) (HEK-293T; [2]): 4% and 5%
- Population Membrane Permeable-Phenotype (%) (HEK-293T; [2]): 1% and 2%
- Population Mitochondria Different-Phenotype (%) (HEK-293T; [2]): 17% and 12%
- Population Mitotic Cells (%) (HEK-293T; [2]): 70% and 64%
- Population Normal (%) (HEK-293T; [2]): 95% and 94%
- Population Pyknosed Nuclei (%) (HEK-293T; [2]): 16% and 11%
- Population Tubulin-Different-Phenotype (%) (HEK-293T; [2]): 40% and 36%
- Total Cell Count (HEK-293T; [2]): 676 and 839
- Population Apoptotic (%) (HEK-293T; [3]): 72% and 39%
- Population Fragmented Nuclei (%) (HEK-293T; [3]): 7% and 10%
- Population Healthy Nuclei (%) (HEK-293T; [3]): 78% and 79%
- Population Hoechst High Intensity Objects (%) (HEK-293T; [3]): 10% and 7%
- Population Membrane Permeable-Phenotype (%) (HEK-293T; [3]): 2%
